This is an account of results in ChEMBL document CHEMBL4602720, “Degradation versus Inhibition: Development of Proteolysis-Targeting Chimeras for Overcoming Statin-Induced Compensatory Upregulation of 3-Hydroxy-3-methylglutaryl Coenzyme A Reductase” (J Med Chem, 2020).

The target in assay [1] is T1, Protein cereblon/3-hydroxy-3-methylglutaryl-coenzyme A reductase (Cricetulus griseus) (UniProt P00347+G3H338). The assay can be described thus: Protac activity at CRBN/HMGCR in Insig-1/Insig-2 deficient Chinese hamster SRD15 cells assessed as HMGCR level at 1 uM after 16 hrs in presence of 0.1 uM pomalidomide by immunoblotting analysis (reference value: 1).
In assay [2] the target is T1, Protein cereblon/3-hydroxy-3-methylglutaryl-coenzyme A reductase (Cricetulus griseus). Nature of the assay: Protac activity at CRBN/HMGCR in Insig-1/Insig-2 deficient Chinese hamster SRD15 cells assessed as HMGCR level at 1 uM after 16 hrs in presence of 0.1 uM atorvastatin by immunoblotting analysis (reference value: 1).
Assay [3] shares this target. The assay can be described thus: Protac activity at CRBN/HMGCR in Insig-1/Insig-2 deficient Chinese hamster SRD15 cells assessed as induction of HMGCR degradation at 1 uM preincubated for 16 hrs followed by addition of neddylation inhibitor MLN4924 and further incubated for 3 hrs by Western blot analysis. The method in brief:
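SRD15 cells treated with 1 μM degrader for 16 h, then for 3 h with 10 μM MG132 or with MLN-4924 at the indicated concentrations. HMGCR by immunoblot.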

Assay [4] deals with T2, Protein cereblon/3-hydroxy-3-methylglutaryl-coenzyme A reductase (Homo sapiens) (UniProt P04035+Q96SW2). Nature of the assay: Protac activity at human Flag-tagged CRBN/Myc-tagged HMGCR expressed in HEK293T cells assessed as induction of HMGCR immunoprecipitation 1 uM preincubated for 16 hrs followed by pomalidomide addition addition and measured after 5 hrs by Western blot analysis. It counts as cell-based. Particulars: HEK-293T.
T2 sequence (P04035 whole entry, looked up): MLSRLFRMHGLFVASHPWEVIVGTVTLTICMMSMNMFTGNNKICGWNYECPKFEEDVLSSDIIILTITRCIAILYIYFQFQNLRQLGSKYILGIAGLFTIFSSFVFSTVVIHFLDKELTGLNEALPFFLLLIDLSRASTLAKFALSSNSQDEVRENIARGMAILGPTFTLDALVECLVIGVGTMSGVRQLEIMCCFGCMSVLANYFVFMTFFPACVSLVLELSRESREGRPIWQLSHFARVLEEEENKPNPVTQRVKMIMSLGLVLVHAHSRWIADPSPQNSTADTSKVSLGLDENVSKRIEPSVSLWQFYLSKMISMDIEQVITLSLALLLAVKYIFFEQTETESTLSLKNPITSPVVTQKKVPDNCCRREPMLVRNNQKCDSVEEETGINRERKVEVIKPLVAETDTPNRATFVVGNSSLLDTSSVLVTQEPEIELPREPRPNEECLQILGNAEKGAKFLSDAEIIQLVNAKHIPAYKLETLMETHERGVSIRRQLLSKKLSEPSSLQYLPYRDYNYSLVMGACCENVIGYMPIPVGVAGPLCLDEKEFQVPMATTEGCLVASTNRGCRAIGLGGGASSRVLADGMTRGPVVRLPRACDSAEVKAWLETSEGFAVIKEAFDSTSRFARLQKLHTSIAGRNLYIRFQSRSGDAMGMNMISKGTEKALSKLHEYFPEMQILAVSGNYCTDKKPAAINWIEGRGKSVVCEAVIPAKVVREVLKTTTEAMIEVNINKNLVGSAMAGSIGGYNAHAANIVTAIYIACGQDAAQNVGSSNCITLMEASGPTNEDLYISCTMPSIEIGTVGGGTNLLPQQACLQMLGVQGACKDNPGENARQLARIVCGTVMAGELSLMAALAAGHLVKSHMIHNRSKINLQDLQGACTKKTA
T2 sequence (Q96SW2 whole entry, looked up): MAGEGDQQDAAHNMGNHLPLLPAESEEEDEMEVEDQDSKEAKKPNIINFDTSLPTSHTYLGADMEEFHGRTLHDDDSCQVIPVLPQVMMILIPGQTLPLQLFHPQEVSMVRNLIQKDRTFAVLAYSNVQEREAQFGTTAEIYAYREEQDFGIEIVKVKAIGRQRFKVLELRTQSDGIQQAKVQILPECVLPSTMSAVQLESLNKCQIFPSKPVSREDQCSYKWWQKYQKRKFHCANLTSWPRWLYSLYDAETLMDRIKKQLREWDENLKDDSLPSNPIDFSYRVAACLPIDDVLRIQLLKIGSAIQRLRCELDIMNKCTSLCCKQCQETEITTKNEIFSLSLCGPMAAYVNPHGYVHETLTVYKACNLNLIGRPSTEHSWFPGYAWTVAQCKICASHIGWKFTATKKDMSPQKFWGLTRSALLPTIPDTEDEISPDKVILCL

The target in assay [5] is T1, Protein cereblon/3-hydroxy-3-methylglutaryl-coenzyme A reductase (Cricetulus griseus). Nature of the assay: Protac activity at CRBN/HMGCR in Insig-1/Insig-2 deficient Chinese hamster SRD15 cells assessed as HMGCR level at 1 uM after 16 hrs by immunoblotting analysis (reference value: 1). An outline of the steps: (§1)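 Dose-response in SRD15 cells in Medium A with 5% FBS, 16 h treatment, DMSO final 0.1% or lower. RIPA lysates immunoblotted for HMGCR. HMGCR densitometry normalized to actin, with the DMSO group set to 1. Three repeats. DC50 is taken from a dose-response fit of the semi-quantitative blots, mean of 3 independent experiments.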

The target is the same in assay [6]. The assay can be described thus: Protac activity at CRBN/HMGCR in Insig-1/Insig-2 deficient Chinese hamster SRD15 cells assessed as HMGCR level at 0.03 uM after 16 hrs by immunoblotting analysis (reference value: 1). The method in brief: as §1
The target is the same in assay [7]. The assay can be described thus: Protac activity at CRBN/HMGCR in 5'-GGAAGUCGAAGACCAAGAU-3' siRNA transfected in Insig-1/Insig-2 deficient Chinese hamster SRD15 cells assessed as induction of HMGCR degradation at after 16 hrs by immunoblotting analysis. The method in brief: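 SRD15 cells (Insig-1/Insig-2-deficient CHO-7) in Medium A with 5% FBS at 37 °C, 5% CO2; transfected with negative-control or Crbn-targeting siRNA duplexes for 48 h, then given 1 μM degrader for 16 h. HMGCR by SDS-PAGE immunoblot of RIPA lysates. Knockdown efficiency checked by qRT-PCR against hamster GAPDH, comparative CT method. n = 3 independent experiments.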

Assay [8] has the same target. The assay can be described thus: Protac activity at CRBN/HMGCR in Insig-1/Insig-2 deficient Chinese hamster SRD15 cells assessed as HMGCR level at 1 uM after 16 hrs in presence of 1 uM pomalidomide by immunoblotting analysis (reference value: 1).
In assay [9] the target is T2, Protein cereblon/3-hydroxy-3-methylglutaryl-coenzyme A reductase (Homo sapiens). Nature of the assay: Protac activity at CRBN/HMGCR in human Huh7 cells assessed as induction of HMGCR degradation at 0.01 to 1 uM after 16 hrs by Western blot analysis. It counts as cell-based. As to conditions: Huh-7.
For assay [10], the target named is T1, Protein cereblon/3-hydroxy-3-methylglutaryl-coenzyme A reductase (Cricetulus griseus). Nature of the assay: Protac activity at CRBN/HMGCR in Insig-1/Insig-2 deficient Chinese hamster SRD15 cells assessed as induction of HMGCR degradation at 1 uM after 16 hrs by immunoblotting analysis relative to control. An outline of the steps: as §1
In assay [11] the target is T3, Protein cereblon/3-hydroxy-3-methylglutaryl-coenzyme A reductase (Cricetulus griseus, UniProt P00347+G3H338).
T3 sequence (P00347 whole entry): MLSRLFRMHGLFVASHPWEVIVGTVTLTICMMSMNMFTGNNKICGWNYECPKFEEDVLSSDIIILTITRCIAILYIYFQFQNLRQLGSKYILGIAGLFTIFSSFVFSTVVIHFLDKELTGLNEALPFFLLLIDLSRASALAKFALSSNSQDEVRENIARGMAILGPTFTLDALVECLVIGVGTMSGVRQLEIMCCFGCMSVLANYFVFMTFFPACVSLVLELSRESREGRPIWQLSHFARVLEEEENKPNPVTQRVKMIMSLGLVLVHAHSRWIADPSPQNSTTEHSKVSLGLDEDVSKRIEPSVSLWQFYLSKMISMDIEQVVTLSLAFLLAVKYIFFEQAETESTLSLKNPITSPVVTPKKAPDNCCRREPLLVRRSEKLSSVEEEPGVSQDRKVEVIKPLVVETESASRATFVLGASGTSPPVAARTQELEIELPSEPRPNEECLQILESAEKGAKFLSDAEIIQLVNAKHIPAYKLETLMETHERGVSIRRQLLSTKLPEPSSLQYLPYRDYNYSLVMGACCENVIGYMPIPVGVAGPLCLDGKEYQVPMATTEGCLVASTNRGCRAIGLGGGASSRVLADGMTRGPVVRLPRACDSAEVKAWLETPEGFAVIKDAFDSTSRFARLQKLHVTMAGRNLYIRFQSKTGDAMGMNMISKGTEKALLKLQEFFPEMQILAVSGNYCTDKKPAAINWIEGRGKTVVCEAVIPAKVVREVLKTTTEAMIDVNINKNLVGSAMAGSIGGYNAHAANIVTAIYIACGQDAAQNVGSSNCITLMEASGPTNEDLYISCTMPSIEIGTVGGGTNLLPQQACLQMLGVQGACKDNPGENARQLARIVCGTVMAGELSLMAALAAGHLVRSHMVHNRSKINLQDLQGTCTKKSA
T3 sequence (G3H338 whole entry): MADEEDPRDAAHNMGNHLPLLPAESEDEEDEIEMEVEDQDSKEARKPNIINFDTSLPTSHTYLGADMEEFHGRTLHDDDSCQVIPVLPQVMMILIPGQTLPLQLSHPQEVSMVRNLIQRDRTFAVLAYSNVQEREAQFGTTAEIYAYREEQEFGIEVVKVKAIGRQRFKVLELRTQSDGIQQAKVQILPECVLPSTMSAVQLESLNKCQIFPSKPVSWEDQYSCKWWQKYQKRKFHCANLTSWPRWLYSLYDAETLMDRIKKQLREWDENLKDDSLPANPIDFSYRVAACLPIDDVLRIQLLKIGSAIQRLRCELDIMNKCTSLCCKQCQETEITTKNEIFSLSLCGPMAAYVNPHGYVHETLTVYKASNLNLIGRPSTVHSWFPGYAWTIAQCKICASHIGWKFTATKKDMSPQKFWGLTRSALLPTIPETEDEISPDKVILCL
The assay can be described thus: Protac activity at CRBN/HMGCR in Insig-1/Insig-2 deficient Chinese hamster SRD15 cells assessed as induction of HMGCR degradation after 16 hrs by immunoblotting analysis. The method in brief:
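SRD15 cells treated with compound at varying concentrations for 16 h, final DMSO ≤0.1%; RIPA lysates (Lowry protein) immunoblotted for HMGCR, densitometry normalized to actin, DMSO set to 1; DC50 = concentration giving 50% loss versus DMSO, fitted to dose-response curve, mean of 3 independent experiments.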

Active and inactive are the calls of the source. The calls are words filed in the database; no cut-off is given here.

As for `CC(C)c1c(C(=O)Nc2ccccc2)c(-c2cccc(OCCCc3cn(CCOCCOCCOCCOCCNc4cccc5c4C(=O)N(C4CCC(=O)NC4=O)C5=O)nn3)c2)c(-c2ccc(F)cc2)n1CC[C@@H](O)C[C@@H](O)CC(=O)O` (stereo partly specified), the fold change (FC) in assay [1] was 0.4; in assay [2] it was 0.9; in [5], 0.3 to 0.6; in assay [6], 0.6; in assay [8], 1. Further, the result in assay [3], in [4] and in assay [7] was inactive. The result in [9] was Active. For the same compound, the Activity in assay [10] came to 70%. Further, in assay [11], the DC50 came out at 100 nM.
